Source: the M2OR odorant receptor database

Assays:
Settings in all cases: stereoisomer not certain
OR10R2 (Homo sapiens) = biological target: T1, OR10R2 (Homo sapiens) (UniProt Q8NGX6)
T1 sequence (whole entry): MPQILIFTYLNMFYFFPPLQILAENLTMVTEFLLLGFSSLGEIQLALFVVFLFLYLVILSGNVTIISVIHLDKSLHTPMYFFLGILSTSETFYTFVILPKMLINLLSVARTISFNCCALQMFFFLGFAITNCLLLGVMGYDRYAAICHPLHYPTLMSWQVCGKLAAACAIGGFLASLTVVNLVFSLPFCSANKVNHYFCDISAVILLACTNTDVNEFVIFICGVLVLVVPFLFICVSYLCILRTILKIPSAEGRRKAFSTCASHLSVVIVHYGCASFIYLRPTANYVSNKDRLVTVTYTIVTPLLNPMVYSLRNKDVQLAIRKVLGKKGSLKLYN
Summary of the method: (§1)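 Each receptor–molecule pair is labelled responsive or non-responsive (inactive) according to whether the original authors judged the measured signal statistically different from baseline. The data were taken from the main text and supplementary material of published papers and checked for typos and inconsistencies. Assay methods differed by source, with transient luciferase assays in mammalian cell lines being common.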

OR10S1 (Homo sapiens) = biological target: T2, OR10S1 (Homo sapiens) (UniProt Q8NGN2)
T2 sequence (whole entry): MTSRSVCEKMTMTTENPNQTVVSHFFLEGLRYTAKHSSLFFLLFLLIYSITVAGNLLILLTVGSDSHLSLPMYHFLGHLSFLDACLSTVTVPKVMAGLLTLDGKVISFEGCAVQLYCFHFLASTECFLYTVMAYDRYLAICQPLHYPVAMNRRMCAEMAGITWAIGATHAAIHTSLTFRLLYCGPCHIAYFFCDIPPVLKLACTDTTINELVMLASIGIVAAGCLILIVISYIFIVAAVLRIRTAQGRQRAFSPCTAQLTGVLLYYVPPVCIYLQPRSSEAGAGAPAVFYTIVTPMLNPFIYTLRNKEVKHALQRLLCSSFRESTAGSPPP
Summary of the method: as §1

OR10T2 (Homo sapiens) = biological target: T3, OR10T2 (Homo sapiens) (UniProt Q8NGX3)
T3 sequence (whole entry): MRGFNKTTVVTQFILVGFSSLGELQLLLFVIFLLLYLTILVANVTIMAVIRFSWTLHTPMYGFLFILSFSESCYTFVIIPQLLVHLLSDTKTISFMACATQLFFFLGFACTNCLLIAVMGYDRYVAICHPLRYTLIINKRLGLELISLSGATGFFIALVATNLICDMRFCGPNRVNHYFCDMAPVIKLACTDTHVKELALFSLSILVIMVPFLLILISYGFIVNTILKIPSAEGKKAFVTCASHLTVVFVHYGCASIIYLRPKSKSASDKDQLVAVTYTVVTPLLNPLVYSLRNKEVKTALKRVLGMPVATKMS
Summary of the method: as §1

OR10V1 (Homo sapiens) = biological target: T4, OR10V1 (Homo sapiens) (UniProt Q8NGI7)
T4 sequence (whole entry): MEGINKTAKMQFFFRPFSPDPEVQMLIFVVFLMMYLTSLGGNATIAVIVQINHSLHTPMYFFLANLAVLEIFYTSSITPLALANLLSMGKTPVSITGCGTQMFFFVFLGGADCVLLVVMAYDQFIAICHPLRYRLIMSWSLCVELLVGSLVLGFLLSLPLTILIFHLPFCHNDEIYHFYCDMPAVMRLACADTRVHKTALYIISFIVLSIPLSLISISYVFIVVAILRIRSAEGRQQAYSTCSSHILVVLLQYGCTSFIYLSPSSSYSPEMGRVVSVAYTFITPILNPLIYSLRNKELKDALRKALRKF
Summary of the method: as §1

OR10W1 (Homo sapiens) = biological target: T5, OR10W1 (Homo sapiens) (UniProt Q8NGF6)
T5 sequence (whole entry): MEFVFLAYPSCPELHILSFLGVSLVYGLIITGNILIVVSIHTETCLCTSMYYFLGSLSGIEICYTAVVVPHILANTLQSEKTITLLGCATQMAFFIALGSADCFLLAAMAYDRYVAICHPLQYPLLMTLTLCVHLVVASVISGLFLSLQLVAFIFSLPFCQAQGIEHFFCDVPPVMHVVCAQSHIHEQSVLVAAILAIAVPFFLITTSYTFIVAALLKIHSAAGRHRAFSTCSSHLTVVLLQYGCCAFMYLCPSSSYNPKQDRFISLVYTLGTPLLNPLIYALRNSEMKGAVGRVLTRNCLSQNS
Summary of the method: as §1

OR10X1 (Homo sapiens) = biological target: T6, OR10X1 (Homo sapiens) (UniProt Q8NGY0)
T6 sequence (whole entry): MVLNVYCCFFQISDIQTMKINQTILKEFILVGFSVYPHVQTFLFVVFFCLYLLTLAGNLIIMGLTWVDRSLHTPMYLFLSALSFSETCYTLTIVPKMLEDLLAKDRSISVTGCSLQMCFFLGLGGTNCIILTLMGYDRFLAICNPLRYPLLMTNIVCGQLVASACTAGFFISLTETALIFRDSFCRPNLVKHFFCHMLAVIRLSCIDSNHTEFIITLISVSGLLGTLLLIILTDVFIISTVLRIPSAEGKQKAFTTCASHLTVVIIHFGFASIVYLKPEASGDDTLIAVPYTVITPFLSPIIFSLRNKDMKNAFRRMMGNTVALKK
Summary of the method: as §1

OR10Z1 (Homo sapiens) = biological target: T7, OR10Z1 (Homo sapiens) (UniProt Q8NGY1)
T7 sequence (whole entry): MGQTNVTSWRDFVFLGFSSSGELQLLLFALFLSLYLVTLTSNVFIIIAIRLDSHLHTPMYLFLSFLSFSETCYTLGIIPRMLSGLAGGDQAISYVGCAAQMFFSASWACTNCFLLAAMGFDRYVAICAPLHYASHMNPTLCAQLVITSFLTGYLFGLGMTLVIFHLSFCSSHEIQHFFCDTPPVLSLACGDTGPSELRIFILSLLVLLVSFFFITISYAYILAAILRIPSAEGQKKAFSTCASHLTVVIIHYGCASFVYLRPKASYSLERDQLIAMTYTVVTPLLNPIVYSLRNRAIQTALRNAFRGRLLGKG
Summary of the method: as §1

OR11A1 (Homo sapiens) = biological target: T8, OR11A1 (Homo sapiens) (UniProt Q9GZK7)
T8 sequence (whole entry): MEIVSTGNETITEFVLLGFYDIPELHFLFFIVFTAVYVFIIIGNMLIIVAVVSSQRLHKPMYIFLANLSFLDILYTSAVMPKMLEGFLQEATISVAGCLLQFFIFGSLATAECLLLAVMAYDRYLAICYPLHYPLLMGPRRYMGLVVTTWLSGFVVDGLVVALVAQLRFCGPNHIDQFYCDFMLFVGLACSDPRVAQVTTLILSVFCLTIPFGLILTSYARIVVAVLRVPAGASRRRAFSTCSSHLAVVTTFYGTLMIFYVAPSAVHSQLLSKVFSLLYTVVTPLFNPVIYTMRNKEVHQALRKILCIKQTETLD
Summary of the method: as §1

OR11G2 (Homo sapiens) = biological target: T9, OR11G2 (Homo sapiens) (UniProt Q8NGC1)
T9 sequence (whole entry): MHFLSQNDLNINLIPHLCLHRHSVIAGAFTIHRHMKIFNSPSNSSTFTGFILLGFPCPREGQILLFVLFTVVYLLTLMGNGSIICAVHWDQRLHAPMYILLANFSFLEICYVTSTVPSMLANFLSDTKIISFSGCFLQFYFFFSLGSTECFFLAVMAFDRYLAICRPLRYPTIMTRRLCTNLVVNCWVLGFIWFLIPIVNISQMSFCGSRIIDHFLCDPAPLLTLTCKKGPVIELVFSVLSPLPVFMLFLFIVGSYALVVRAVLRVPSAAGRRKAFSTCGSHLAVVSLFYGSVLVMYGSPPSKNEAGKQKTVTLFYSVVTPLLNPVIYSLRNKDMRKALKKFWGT
Summary of the method: as §1

OR11H1 (Homo sapiens) = biological target: T10, OR11H1 (Homo sapiens) (UniProt Q8NG94)
T10 sequence (whole entry): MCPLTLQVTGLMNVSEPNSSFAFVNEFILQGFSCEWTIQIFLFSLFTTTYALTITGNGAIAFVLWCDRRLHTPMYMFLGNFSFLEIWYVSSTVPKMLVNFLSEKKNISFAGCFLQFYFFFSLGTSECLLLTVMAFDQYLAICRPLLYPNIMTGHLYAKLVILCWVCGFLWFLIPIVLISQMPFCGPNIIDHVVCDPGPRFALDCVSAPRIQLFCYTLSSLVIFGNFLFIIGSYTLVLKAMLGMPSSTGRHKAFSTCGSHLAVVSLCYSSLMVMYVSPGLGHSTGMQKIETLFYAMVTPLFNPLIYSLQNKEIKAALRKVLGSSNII
Summary of the method: as §1

Measured: odorant receptor agonist call;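 note: active if original authors judged signal statistically different from baseline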

CCC(S)C(C)CO (stereo unspecified)
inactive: OR10R2 (Homo sapiens) | OR10S1 (Homo sapiens) | OR10T2 (Homo sapiens) | OR10V1 (Homo sapiens) | OR10W1 (Homo sapiens) | OR10X1 (Homo sapiens) | OR10Z1 (Homo sapiens) | OR11A1 (Homo sapiens) | OR11G2 (Homo sapiens) | OR11H1 (Homo sapiens)

CCCCC(S)C(C)CO (stereo unspecified)
inactive: OR10R2 (Homo sapiens) | OR10S1 (Homo sapiens) | OR10T2 (Homo sapiens) | OR10V1 (Homo sapiens) | OR10W1 (Homo sapiens) | OR10X1 (Homo sapiens) | OR10Z1 (Homo sapiens) | OR11A1 (Homo sapiens) | OR11G2 (Homo sapiens) | OR11H1 (Homo sapiens)

CCCCCCCCCCCCCCCC(=O)OCC
inactive: OR10S1 (Homo sapiens)

CCC1OC(=O)C(O)=C1C (stereo unspecified)
inactive: OR10R2 (Homo sapiens) | OR10S1 (Homo sapiens) | OR10T2 (Homo sapiens) | OR10V1 (Homo sapiens) | OR10W1 (Homo sapiens) | OR10X1 (Homo sapiens) | OR10Z1 (Homo sapiens) | OR11A1 (Homo sapiens) | OR11G2 (Homo sapiens) | OR11H1 (Homo sapiens)

Cc1cnc(C)c(C)n1
inactive: OR10R2 (Homo sapiens) | OR10S1 (Homo sapiens) | OR10T2 (Homo sapiens) | OR10V1 (Homo sapiens) | OR10W1 (Homo sapiens) | OR10X1 (Homo sapiens) | OR10Z1 (Homo sapiens) | OR11A1 (Homo sapiens) | OR11G2 (Homo sapiens) | OR11H1 (Homo sapiens)

CCCCCC(S)C(C)CO (stereo unspecified)
inactive: OR10R2 (Homo sapiens) | OR10S1 (Homo sapiens) | OR10T2 (Homo sapiens) | OR10V1 (Homo sapiens) | OR10W1 (Homo sapiens) | OR10X1 (Homo sapiens) | OR10Z1 (Homo sapiens) | OR11A1 (Homo sapiens) | OR11G2 (Homo sapiens) | OR11H1 (Homo sapiens)

CC(=O)c1c(C)c([N+](=O)[O-])c(C(C)(C)C)c([N+](=O)[O-])c1C
inactive: OR10R2 (Homo sapiens) | OR10S1 (Homo sapiens) | OR10T2 (Homo sapiens) | OR10V1 (Homo sapiens) | OR10W1 (Homo sapiens) | OR10X1 (Homo sapiens) | OR10Z1 (Homo sapiens) | OR11A1 (Homo sapiens) | OR11G2 (Homo sapiens) | OR11H1 (Homo sapiens)

CC1=NC(C)C(C)S1 (stereo unspecified)
inactive: OR10R2 (Homo sapiens) | OR10S1 (Homo sapiens) | OR10T2 (Homo sapiens) | OR10V1 (Homo sapiens) | OR10W1 (Homo sapiens) | OR10X1 (Homo sapiens) | OR10Z1 (Homo sapiens) | OR11A1 (Homo sapiens) | OR11G2 (Homo sapiens) | OR11H1 (Homo sapiens)
